Measurements taken from ChEMBL document CHEMBL1146217, “Growth inhibition of Mycobacterium bovis, Mycobacterium tuberculosis and Mycobacterium avium in vitro: effect of 1-beta-D-2'-arabinofuranosyl and 1-(2'-deoxy-2'-fluoro-beta-D-2'-ribofuranosyl) pyrimidine nucleoside analogs” (J Med Chem, 2007).
In brackets after ≈: the same amount, converted by molar mass.

Legend:
Type in all cases: functional
Settings in all cases: variant bovis BCG
[1] = test system: Mycobacterium tuberculosis; test: Antimycobacterial activity against Mycobacterium bovis BCG at 100 ug/mL by microplate Alamar blue assay
Procedure, shortened: (§1)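 MABA with M. bovis BCG, M. tuberculosis H37Ra or M. avium ATCC 25291. DMSO stocks (10 mg/mL) diluted in 7H9GC; final inoculum 2.5 × 10⁵ CFU/mL. Incubated 6 days, then alamar blue plus Tween 80 added and read by fluorescence after about 24 h. […]. Tested in triplicate at 100, 50, 10 and 1 µg/mL; two experiments, mean reported.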

[2] = test system: Mycobacterium tuberculosis; test: Antimycobacterial activity against Mycobacterium bovis BCG at 10 ug/mL by microplate Alamar blue assay; procedure, shortened: as §1
[3] = test system: Mycobacterium tuberculosis; test: Antimycobacterial activity against Mycobacterium bovis BCG at 1ug/mL by microplate Alamar blue assay; procedure, shortened: as §1
[4] = test system: Mycobacterium tuberculosis; test: Antimycobacterial activity against Mycobacterium bovis BCG by microplate Alamar blue assay
Procedure, shortened: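 Same alamar blue microplate setup (7H9GC, 2.5 × 10⁵ CFU/mL, 6 days, then dye read after about 24 h), using 2-fold compound dilutions. MIC90 is the lowest concentration giving about 90% inhibition relative to bacteria-only wells after background subtraction. Visual MIC is the lowest concentration preventing the blue-to-pink change.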

[5] = test system: Mycobacterium tuberculosis; test: Antimycobacterial activity against Mycobacterium bovis BCG at 50 ug/mL by microplate Alamar blue assay; procedure, shortened: as §1

Compound	inhibition at 100 µg/mL [1]	inhibition at 10 µg/mL [2]	inhibition at 1 µg/mL [3]	MIC90 [4]	inhibition at 50 µg/mL [5]
O=c1[nH]c(=O)n([C@@H]2O[C@H](CO)[C@@H](O)[C@@H]2O)cc1C(O)C(Br)Br (some centres not stated)	0%	–	–	–	–
O=c1[nH]c(=O)n([C@@H]2O[C@H](CO)[C@@H](O)[C@@H]2O)cc1Br	0%	–	–	–	–
Cc1cn([C@@H]2O[C@H](CO)[C@@H](O)[C@@H]2O)c(=O)[nH]c1=S	0%	–	–	–	–
CCCCCCCCCCC#Cc1cn([C@@H]2O[C@H](CO)[C@@H](O)[C@H]2F)c(=O)[nH]c1=O	100%	100%	70%	1 µg/mL (≈ 2.44 µM)	100%
CCCCCCCCCCCC#Cc1cn([C@@H]2O[C@H](CO)[C@@H](O)[C@H]2F)c(=O)[nH]c1=O	100%	100%	90%	1 µg/mL (≈ 2.36 µM)	100%
CCCCCCCCCCCCC#Cc1cn([C@@H]2O[C@H](CO)[C@@H](O)[C@@H]2O)c(=O)[nH]c1=O	100%	50%	–	10 µg/mL (≈ 22.9 µM)	100%
CCCCCCCCCCCCC#Cc1cn([C@@H]2O[C@H](CO)[C@@H](O)[C@H]2F)c(=O)[nH]c1=O	100%	50%	–	10 µg/mL (≈ 22.8 µM)	100%
CCCc1ccc(C#Cc2cn([C@@H]3O[C@H](CO)[C@@H](O)[C@@H]3O)c(=O)[nH]c2=O)cc1	100%	–	–	100 µg/mL (≈ 259 µM)	50%
CCOC(=O)/C=C/c1cn([C@@H]2O[C@H](CO)[C@@H](O)[C@H]2F)c(=O)[nH]c1=O	0%	–	–	–	–
CCOC(=O)C(Cl)C(O)c1cn([C@@H]2O[C@H](CO)[C@@H](O)[C@H]2F)c(=O)[nH]c1=O (some centres not stated)	0%	–	–	–	–
CCOC(=O)C(Br)C(O)c1cn([C@@H]2O[C@H](CO)[C@@H](O)[C@H]2F)c(=O)[nH]c1=O (some centres not stated)	0%	–	–	–	–
O=c1[nH]c(=O)n([C@@H]2O[C@H](CO)[C@@H](O)[C@H]2F)cc1Br	0%	–	–	–	–
O=C(O)/C=C/c1cn([C@@H]2O[C@H](CO)[C@@H](O)[C@@H]2O)c(=O)[nH]c1=O	0%	–	–	–	–
COC(CI)c1cn([C@@H]2O[C@H](CO)[C@@H](O)[C@@H]2O)c(=O)[nH]c1=O (some centres not stated)	0%	–	–	–	–
CCCCCC#Cc1cn([C@@H]2O[C@H](CO)[C@@H](O)[C@@H]2O)c(=O)[nH]c1=O	25%	–	–	–	–
CCCCCCCCC#Cc1cn([C@@H]2O[C@H](CO)[C@@H](O)[C@@H]2O)c(=O)[nH]c1=O	100%	30%	–	100 µg/mL (≈ 263 µM)	50%

Compound	inhibition at 100 µg/mL [1]	inhibition at 10 µg/mL [2]	inhibition at 1 µg/mL [3]	MIC90 [4]	inhibition at 50 µg/mL [5]
CCCCCCCCCCC#Cc1cn([C@@H]2O[C@H](CO)[C@@H](O)[C@@H]2O)c(=O)[nH]c1=O	100%	100%	75%	1 µg/mL (≈ 2.45 µM)	100%
CCCCCCCCCCCC#Cc1cn([C@@H]2O[C@H](CO)[C@@H](O)[C@@H]2O)c(=O)[nH]c1=O	100%	50%	–	10 µg/mL (≈ 23.7 µM)	100%
O=c1[nH]c(=O)n([C@@H]2O[C@H](CO)[C@@H](O)[C@H]2F)cc1Cl	50%	–	–	–	50%
Cc1cn([C@@H]2O[C@H](CO)[C@@H](O)[C@H]2F)c(=O)[nH]c1=S	25%	–	–	–	–
O=c1[nH]c(=O)n([C@@H]2O[C@H](CO)[C@@H](O)[C@@H]2O)cc1C(O)C(Cl)Cl (some centres not stated)	0%	–	–	–	–
O=c1[nH]c(=O)n([C@@H]2O[C@H](CO)[C@@H](O)[C@@H]2O)cc1C(O)CI (some centres not stated)	0%	–	–	–	–
O=C(O)C(I)C(O)c1cn([C@@H]2O[C@H](CO)[C@@H](O)[C@H]2F)c(=O)[nH]c1=O (some centres not stated)	0%	–	–	–	–
O=c1[nH]c(=O)n([C@@H]2O[C@H](CO)[C@@H](O)[C@@H]2O)cc1Cl	0%	–	–	–	–
O=c1[nH]c(=S)ccn1[C@@H]1O[C@H](CO)[C@@H](O)[C@@H]1O	0%	–	–	–	–
CCCCCC#Cc1cn([C@@H]2O[C@H](CO)[C@@H](O)[C@H]2F)c(=O)[nH]c1=O	50%	–	–	–	–
O=c1[nH]c(=S)ccn1[C@@H]1O[C@H](CO)[C@@H](O)[C@H]1F	25%	–	–	–	–
CCOC(=O)/C=C/c1cn([C@@H]2O[C@H](CO)[C@@H](O)[C@@H]2O)c(=O)[nH]c1=O	0%	–	–	–	–
CCCCCCCCC#Cc1cn([C@@H]2O[C@H](CO)[C@@H](O)[C@H]2F)c(=O)[nH]c1=O	100%	50%	30%	50 µg/mL (≈ 131 µM)	75%
O=C(O)/C=C/c1cn([C@@H]2O[C@H](CO)[C@@H](O)[C@H]2F)c(=O)[nH]c1=O	0%	–	–	–	–
CO[C@H]1/C=C/O[C@@]2(C)Oc3c(C)c(O)c4c(O)c(c(/C=N/N5CCN(C)CC5)c(O)c4c3C2=O)NC(=O)/C(C)=C\C=C\[C@H](C)[C@H](O)[C@@H](C)[C@@H](O)[C@@H](C)[C@H](OC(C)=O)[C@@H]1C [RIFAMPIN]	–	–	–	0.5 µg/mL (≈ 0.608 µM)	–
